Data taken from ChEMBL document CHEMBL1139738, “Pyridine-3-propanoic acids: Discovery of dual PPARalpha/gamma agonists as antidiabetic agents” (Bioorg Med Chem Lett, 2006).

Assays:
[1] = target: T1, Peroxisome proliferator-activated receptor gamma (Homo sapiens) (UniProt P37231); assay: Displacement of radiolabeled darglitazone from human PPAR gamma at 100 uM by SPA assay
T1 sequence (whole entry): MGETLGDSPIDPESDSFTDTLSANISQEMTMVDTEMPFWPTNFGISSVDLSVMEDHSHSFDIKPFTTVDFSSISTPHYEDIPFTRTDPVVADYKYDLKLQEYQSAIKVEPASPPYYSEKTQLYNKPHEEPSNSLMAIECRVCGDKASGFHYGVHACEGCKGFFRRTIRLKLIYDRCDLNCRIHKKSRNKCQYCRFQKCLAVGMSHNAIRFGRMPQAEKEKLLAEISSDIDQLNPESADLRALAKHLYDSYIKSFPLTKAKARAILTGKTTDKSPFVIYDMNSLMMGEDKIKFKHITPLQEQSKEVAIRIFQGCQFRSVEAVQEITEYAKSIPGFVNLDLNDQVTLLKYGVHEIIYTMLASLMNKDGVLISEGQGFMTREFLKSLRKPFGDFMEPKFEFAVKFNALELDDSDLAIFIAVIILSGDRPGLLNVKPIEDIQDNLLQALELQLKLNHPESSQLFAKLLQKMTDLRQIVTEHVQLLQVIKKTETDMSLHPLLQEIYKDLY
Summary of the method: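 Scintillation proximity assay on human PPARγ using radiolabelled darglitazone as the displaced ligand, following published procedures. Single-concentration lines report percent displacement at the stated test concentration; Ki was determined for compounds with a full curve.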

[2] = target: T2, Peroxisome proliferator-activated receptor alpha (Homo sapiens) (UniProt Q07869); assay: Displacement of radiolabeled GW-2331 from human PPAR alpha by SPA assay at 11 uM
T2 sequence (whole entry): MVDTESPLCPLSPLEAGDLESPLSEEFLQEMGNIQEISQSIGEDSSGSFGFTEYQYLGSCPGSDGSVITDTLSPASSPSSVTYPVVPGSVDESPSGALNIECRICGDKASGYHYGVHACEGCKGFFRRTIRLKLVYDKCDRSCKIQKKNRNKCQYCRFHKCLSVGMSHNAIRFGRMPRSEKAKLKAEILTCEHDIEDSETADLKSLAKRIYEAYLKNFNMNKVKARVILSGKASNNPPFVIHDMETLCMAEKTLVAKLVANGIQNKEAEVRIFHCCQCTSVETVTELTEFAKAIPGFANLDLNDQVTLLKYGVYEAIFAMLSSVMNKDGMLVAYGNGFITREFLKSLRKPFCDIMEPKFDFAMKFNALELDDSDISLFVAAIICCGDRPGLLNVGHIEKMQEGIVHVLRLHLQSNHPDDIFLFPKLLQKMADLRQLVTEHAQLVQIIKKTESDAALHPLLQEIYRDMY
Summary of the method: (§1)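 Scintillation proximity assay on human PPARα using radiolabelled GW2331 as the displaced ligand, following published procedures. Single-concentration lines report percent displacement at the stated test concentration; Ki was determined for compounds with a full curve.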

[3] = target: T2, Peroxisome proliferator-activated receptor alpha (Homo sapiens); assay: Agonist activity at human PPAR alpha in a HepG2 cells by PPAR-GAL4 transactivation assay relative to GW-2331; type: functional, cell-based
[4] = target: T3, Peroxisome proliferator-activated receptor alpha (Homo sapiens, UniProt Q07869); assay: Displacement of radiolabeled GW-2331 from human PPAR alpha by SPA binding assay
T3 sequence (Q07869 whole entry): T2 sequence (whole entry)

[5] = target: T3, Peroxisome proliferator-activated receptor alpha; assay: Agonist activity at human PPAR alpha in a HepG2 cells by PPAR-GAL4 transactivation assay; type: functional, cell-based
Mus musculus [6] = assay: Reduction of plasma glucose in orally dosed db/db mouse at 10 mg/kg after 8 days relative to control; type: functional; design: scale not given: the % may be the effect or the level left; conditions: route oral
Summary of the method: (§2)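 Male db/db mice, 7 weeks old, with lean controls, given vehicle or compound by oral gavage once daily for 8 days. Plasma glucose, triglycerides, hematocrit and body weight measured before dosing on day −1 and 2 h post-dose on day 8. Percent change is expressed versus vehicle control, with significance at p < 0.05.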

[7] = Half life in orally dosed Sprague-Dawley rat; type: ADME, organism-based; conditions: in vivo, po
Summary of the method: (§3)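 Pharmacokinetics in male Sprague–Dawley rats given iv and oral doses. Outputs are iv clearance (mL/min/kg), oral half-life, dose-normalized oral AUC (h μg/mL) and oral bioavailability (%).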

Mus musculus [8] = assay: Reduction of hematocrit in orally dosed db/db mouse at 1 mg/kg after 8 days relative to control; type: functional; design: scale not given: the % may be the effect or the level left; conditions: route oral; summary of the method: as §2
[9] = Oral bioavailability in Sprague-Dawley rat; type: ADME, organism-based; conditions: in vivo; summary of the method: as §3
Mus musculus [10] = assay: Reduction of hematocrit in orally dosed db/db mouse at 10 mg/kg after 8 days relative to control; type: functional; design: scale not given: the % may be the effect or the level left; conditions: route oral; summary of the method: as §2
[11] = Clearance in iv dosed Sprague-Dawley rat; type: ADME, organism-based; conditions: in vivo; summary of the method: as §3
Mus musculus [12] = assay: Reduction of plasma glucose in orally dosed db/db mouse at 1 mg/kg after 8 days relative to control; type: functional; design: scale not given: the % may be the effect or the level left; conditions: route oral; summary of the method: as §2
Mus musculus [13] = assay: Increase in body weight in orally dosed db/db mouse at 1 mg/kg after 8 days relative to control; type: functional; conditions: route oral; summary of the method: as §2
Mus musculus [14] = assay: Increase in body weight in orally dosed db/db mouse at 10 mg/kg in a 8 day study; type: functional; conditions: route oral; summary of the method: as §2
Mus musculus [15] = assay: Reduction of plasma triglycerides in orally dosed db/db mouse at 10 mg/kg after 8 days relative to control; type: functional; design: scale not given: the % may be the effect or the level left; conditions: route oral; summary of the method: as §2
Mus musculus [16] = assay: Reduction of plasma triglycerides in orally dosed db/db mouse at 1 mg/kg after 8 days relative to control; type: functional; design: scale not given: the % may be the effect or the level left; conditions: route oral; summary of the method: as §2
[17] = target: T4, Peroxisome proliferator-activated receptor gamma (Homo sapiens, UniProt P37231); assay: Displacement of radiolabeled darglitazone from human PPAR gamma by SPA binding assay
T4 sequence (P37231 whole entry): T1 sequence (whole entry)

[18] = target: T4, Peroxisome proliferator-activated receptor gamma; assay: Agonist activity at human PPAR gamma in a HepG2 cells by PPAR-GAL4 transactivation assay; type: functional, cell-based
[19] = target: T2, Peroxisome proliferator-activated receptor alpha (Homo sapiens); assay: Displacement of radiolabeled GW-2331 from human PPAR alpha by SPA assay at 100 uM; summary of the method: as §1

| Compound | %max [3] | Ki [4] | EC50 [5] | Ki [17] | also measured |
| --- | --- | --- | --- | --- | --- |
| Cc1oc(-c2ccccc2)nc1CCOc1ccc(CC2(C(=O)O)CCOCC2)cn1 | – | – | – | – | Activity [1]: 32%; inhibition [2]: 2% |
| COC(C)(Cc1ccc(OCCc2nc(-c3ccccc3)oc2C)nc1)C(=O)O (stereo not given) | 106% | 330 nM | 144 nM | – | – |
| Cc1oc(-c2cccc(Cl)c2)nc1CCOc1ccc(CC2(C(=O)O)CCCO2)cn1 (stereo not given) | 117% | 99 nM | 46 nM | – | – |
| CCOC(Cc1ccc(OCCc2nc(-c3ccccc3)oc2C)nc1)C(=O)O (stereo not given) | 96% | 43 nM | 33 nM | – | – |
| CO[C@@](C)(Cc1ccc(OCCc2nc(-c3ccccc3)oc2C)nc1)C(=O)O | 99% | 570 nM | 111 nM | – | Activity (Mus musculus [6]): 106%; half-life [7]: 9.7 h; Activity (Mus musculus [8]): 3.8%; bioavailability [9]: 87%; Activity (Mus musculus [10]): 7.2%; clearance [11]: 2.2 mL/min/kg; Activity (Mus musculus [12]): 88%; Activity (Mus musculus [13]): 13.2%; Activity (Mus musculus [14]): 16.8%; Activity (Mus musculus [15]): 205%; Activity (Mus musculus [16]): 177% |
| Cc1oc(-c2ccccc2)nc1CCOc1ccc(CC(C(=O)O)C(C)(C)C)cn1 (stereo not given) | – | 9400 nM | – | 12000 nM | – |
| Cc1oc(-c2ccccc2)nc1CCCOc1ccc(CC2(C(=O)O)CCCO2)cn1 (stereo not given) | – | 1840 nM | – | 810 nM | – |
| Cc1oc(-c2ccccc2)nc1CCOc1ccc(CC2(C(=O)O)CCCO2)cn1 (stereo not given) | 106% | 78 nM | 48 nM | – | – |
| CCOC(CC)(Cc1ccc(OCCc2nc(-c3ccccc3)oc2C)nc1)C(=O)O (stereo not given) | 64% | 15100 nM | 4670 nM | 14400 nM | EC50 [18]: 2810 nM |
| COc1ccc(-c2nc(CCOc3ccc(CC4(C(=O)O)CCCO4)cn3)c(C)o2)cc1 (stereo not given) | 96% | 65 nM | 486 nM | – | – |
| Cc1oc(-c2ccccc2)nc1CCOc1ccc(CC2(C(=O)O)CCCCC2)cn1 | – | 8300 nM | – | – | – |
| Cc1oc(-c2ccc(C#N)cc2)nc1CCOc1ccc(CC2(C(=O)O)CCCO2)cn1 (stereo not given) | 167% | 314 nM | 31 nM | 334 nM | EC50 [18]: 28 nM |
| Cc1oc(-c2ccccc2)nc1CCOc1ccc(CC2(C(=O)O)CC2)cn1 | 39% | – | 6150 nM | – | inhibition [19]: 44% |
| CCCC(Cc1ccc(OCCc2nc(-c3ccccc3)oc2C)nc1)C(=O)O (stereo not given) | 92% | 880 nM | 770 nM | – | – |
| Cc1oc(-c2ccccc2)nc1CCOc1ccc(CC(C)C(=O)O)cn1 (stereo not given) | 93% | 3000 nM | 287 nM | – | – |
| Cc1oc(-c2ccccc2)nc1CCOc1ccc(CC(CC(C)C)C(=O)O)cn1 (stereo not given) | 98% | 430 nM | 1720 nM | 360 nM | EC50 [18]: 1650 nM |
